According to ChEMBL document CHEMBL1123481, “Structure-activity relationships of (arylalkyl)imidazole anticonvulsants: comparison of the (fluorenylalkyl)imidazoles with nafimidone and denzimol” (J Med Chem, 1986):
Calls of active or inactive are those of the source. The calls are words filed in the database; no cut-off is given here.

Columns and labels:
Mus musculus [1] = assay: Effective dose in mice by maximal electroshock assay, administered orally; assay type: functional; settings: po
In short: (§1)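 Mice were dosed orally across a range of doses, given in 5% acacia/water. Time of peak effect was found by shocking at 0.5, 1, 2, 3 and 4 h. Corneal electroshock was 40 mA, 0.1 s, ac. Each compound was retested at peak time with at least four doses and 12 mice per dose. The ED50 for prevention of tonic-extensor convulsion was calculated by Litchfield–Wilcoxon; 95% confidence limits are given.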

Mus musculus [2] = assay: Effective dose in mice by horizontal screen assay (administered orally); No effect at highest dose of 400 mg/kg; assay type: functional, organism-based; parameters: dose 400 mg/kg
In short: (§2)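 Fasted, pre-trained male CF1 mice (20–25 g) were dosed orally across a range of doses, given as a suspension in 5% acacia/water. Each mouse was placed on a 13 cm square wire screen, and the screen was rotated 180°. The score was return to the top within 1 min. Time of peak effect was scanned at 0.5–4 h. Each compound was then retested at that time with at least 4 doses and 12 mice per dose.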

Mus musculus [3] = assay: Effective dose in mice by pentylenetetrazole assay (administered subcutaneously); assay type: functional; settings: sc
In short: (§3)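 Test compound was given orally to mice. At its previously determined time of peak effect, pentylenetetrazole (110 mg/kg in water, 10 mL/kg) was injected sc into the neck skin fold. Mice were watched for 15 min for presence or absence of a clonic seizure. Where protection was bell-shaped, the value is the dose giving maximum protection.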

Mus musculus [4] = species on record: Mus musculus; assay: Compound was tested for time to peak anticonvulsant effect (TPE); assay type: functional
In short: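 Time to peak effect after oral dosing in 5% acacia/water was estimated by testing mice at 0.5, 1, 2, 3 and 4 h posttreatment in the MES and horizontal screen tests.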

Mus musculus [5] = assay: Effective dose in mice by horizontal screen assay (administered orally); assay type: functional; settings: po; in short: as §2
Mus musculus [6] = species on record: Mus musculus; assay: Potentiation of hexobarbital-induced sleeping time in mice; assay type: functional
In short: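 Groups of 10 fasted mice received compound orally at 10 mg/kg in 5% acacia/water (10 mL/kg). At the compound's time of peak effect they were given hexobarbital 100 mg/kg ip, solubilized with stoichiometric NaOH. Sleeping time, measured as loss of righting reflex, was recorded to the nearest minute. Values are mean ± SEM.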

Mus musculus [7] = assay: Compound was tested for effective dose in mice by horizontal screen assay (administered orally); No effect at highest dose of 100 mg/kg; assay type: functional, organism-based; parameters: dose 100 mg/kg; in short: as §2
[8] = target: T1, GABA-A receptor; anion channel (Rattus norvegicus) (UniProt O09028+P15431+P18506+P18508+P19969+P20236+P23574+P23576+P28471+P28473+P30191+P62813+P63079+P63138+Q91ZM7+Q9ES14); assay: In vitro displacement of [3H]flunitrazepam binding from rat cortical membranes at 50 uM; assay type: cell membranes; settings: Membrane
In short: (§4)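 Rat cortical membranes (180 μg protein) were incubated with 2 nM [3H]flunitrazepam in 50 mM Tris-HCl pH 7.4 for 40 min at 4 °C, with test compound at 5×10^-5 M, in triplicate. Samples were filtered and washed three times with ice-cold buffer. Nonspecific binding was defined with 3 μM diazepam. Results are given as % of control, mean ± SEM.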

[9] = target: T1, GABA-A receptor; anion channel (Rattus norvegicus); assay: In vitro displacement of [3H]flunitrazepam binding to cortical membranes at 5e-5M concentration; in short: as §4
[10] = target: T1, GABA-A receptor; anion channel (Rattus norvegicus); assay: In vivo displacement of [3H]flunitrazepam binding to rat cortical membranes after 20 mg/kg ip dose; assay type: organism-based; parameters: dose 20 mg/kg; settings: Membrane, at 20 mg/kg
In short: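 Male Sprague-Dawley rats (100 g; five per group) received saline or compound at 20 mg/kg ip. After 30 min, [3H]flunitrazepam (100 μCi/kg) was given iv via the tail vein. Rats were killed 20 min later. Cortex was homogenized in 50 mM Tris-HCl pH 7.4, and the particulate fraction was filtered and rinsed. Results are given as % of saline control, mean ± SEM.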

Mus musculus [11] = assay: Effective dose in mice by pentylenetetrazole assay (administered subcutaneously); No effect at highest dose of 400 mg/kg; assay type: functional, organism-based; parameters: dose 400 mg/kg; in short: as §3
Mus musculus [12] = assay: Compound was tested for effective dose in mice by pentylenetetrazole assay (administered subcutaneously); No effect at highest dose of 800 mg/kg; assay type: functional, organism-based; parameters: dose 800 mg/kg; in short: as §3
Mus musculus [13] = assay: Compound was tested for effective dose in mice by horizontal screen assay (administered orally; No effect at highest dose of 200 mg/kg
Mus musculus [14] = assay: Compound was tested for effective dose in mice by pentylenetetrazole assay (administered subcutaneously);No effect at highest dose of 200 mg/kg; assay type: functional, organism-based; parameters: dose 200 mg/kg; in short: as §3
Mus musculus [15] = assay: Effective dose in mice by horizontal screen assay (administered orally); No effect at highest dose of 200 mg/kg
Mus musculus [16] = assay: Effective dose in mice by pentylenetetrazole assay (administered subcutaneously); No effect at highest dose of 200 mg/kg
Mus musculus [17] = assay: Compound was tested for effective dose in mice by horizontal screen assay (administered orally); No effect at highest dose of 800 mg/kg; assay type: functional, organism-based; parameters: dose 800 mg/kg; in short: as §2
Mus musculus [18] = assay: Compound was tested for effective dose in mice by maximal electroshock assay (administered orally); No effect at highest dose of 800 mg/kg; assay type: functional, organism-based; parameters: dose 800 mg/kg; in short: as §1
Mus musculus [19] = assay: Compound was tested for effective dose in mice by pentylenetetrazole assay (administered subcutaneously); No effect at highest dose of 100 mg/kg; assay type: functional, organism-based; parameters: dose 100 mg/kg; in short: as §3

Compound | ED50 (Mus musculus [1]) | ED50 (Mus musculus [2]) | ED50 (Mus musculus [3]) | TPE (Mus musculus [4]) | ED50 (Mus musculus [5]) | other results
O=C(Cn1ccnc1)c1ccc2c(c1)-c1ccccc1CC2 | 71 mg/kg | No effect | > 400 mg/kg | 1 h | – | –
CC(C(=O)c1ccc2c(c1)Cc1ccccc1-2)n1ccnc1 (configuration not stated) | – | – | 260 mg/kg | 1.5 h | > 400 mg/kg | ST (Mus musculus [6]): 103 min
OC(Cn1ccnc1)c1ccc(CCc2ccccc2)cc1 (configuration not stated) [DENZIMOL] | 12 mg/kg | – | – | 1 h | – | ST (Mus musculus [6]): 157.4 min; ED50 (Mus musculus [7]): No effect
O=C(Cn1ccnc1)c1ccc2c(ccc3ccccc32)c1 | 150 mg/kg | – | > 400 mg/kg | 1 h | > 400 mg/kg | Binding [8]: 28%; Control [9]: 128%; Control [10]: 128%
c1ccc2c(c1)Cc1cc(C3(Cn4ccnc4)OCCCO3)ccc1-2 | – | – | – | 1 h | > 400 mg/kg | ED50 (Mus musculus [11]): No effect
CC(C)c1ccc2c(c1)Cc1cc(C(=O)Cn3ccnc3)ccc1-2 | 190 mg/kg | No effect | – | 2 h | – | ED50 (Mus musculus [11]): No effect
COc1ccc2c(c1)Cc1cc(C(=O)Cn3ccnc3)ccc1-2 | 360 mg/kg | No effect | – | 2 h | – | ED50 (Mus musculus [12]): No effect; ST (Mus musculus [6]): 56.9 min
Cc1cn(CC(=O)c2ccc3c(c2)Cc2ccccc2-3)cn1 | – | – | – | 1 h | > 400 mg/kg | ED50 (Mus musculus [11]): No effect
O=C(Cn1ccnc1)c1ccc2ccc3ccccc3c2c1 | 52 mg/kg | – | > 400 mg/kg | 1 h | > 400 mg/kg | Binding [8]: 23%; Control [9]: 123%; Control [10]: 121%
O=C(OC(Cn1ccnc1)c1ccc2c(c1)Cc1ccccc1-2)c1ccccc1 (configuration not stated) | – | No effect | > 400 mg/kg | 1 h | – | –
O=C(Cn1ccnc1)c1cc2ccccc2s1 | 86 mg/kg | – | > 400 mg/kg | 1 h | > 400 mg/kg | –
Cc1nccn1CC(=O)c1ccc2c(c1)Cc1ccccc1-2 | – | – | – | 1 h | > 400 mg/kg | –
OC(CCn1ccnc1)c1ccc2c(c1)Cc1ccccc1-2 (configuration not stated) | – | – | – | 1 h | > 400 mg/kg | ST (Mus musculus [6]): 75 min; ED50 (Mus musculus [11]): No effect
O=C(Cn1ccnc1)c1cccc2c1Cc1ccccc1-2 | 19 mg/kg | – | > 200 mg/kg | 2 h | > 100 mg/kg | –
O=C(CCn1ccnc1)c1ccc2c(c1)Cc1ccccc1-2 | – | – | > 100 mg/kg | 1 h | > 200 mg/kg | –
CCc1nccn1CC(=O)c1ccc2c(c1)Cc1ccccc1-2 | 190 mg/kg | – | > 400 mg/kg | 2 h | > 400 mg/kg | –
CC1c2ccccc2-c2ccc(C(=O)Cn3ccnc3)cc21 (configuration not stated) | – | – | – | 2 h | – | ED50 (Mus musculus [13]): No effect; ED50 (Mus musculus [14]): No effect; ST (Mus musculus [6]): 69.7 min

Compound | ED50 (Mus musculus [1]) | ED50 (Mus musculus [2]) | ED50 (Mus musculus [3]) | TPE (Mus musculus [4]) | ED50 (Mus musculus [5]) | other results
CC1COC(Cn2ccnc2)(c2ccc3c(c2)Cc2ccccc2-3)O1 (configuration not stated) | – | – | > 200 mg/kg | 2 h | > 400 mg/kg | –
CCC(C(=O)c1ccc2c(c1)Cc1ccccc1-2)n1ccnc1 (configuration not stated) | – | No effect | > 400 mg/kg | 1 h | – | –
O=C(Cn1ccnc1)c1ccc2c(c1)Cc1cc(Br)ccc1-2 | – | No effect | – | 2 h | – | ED50 (Mus musculus [11]): No effect
O=C(Cn1ccnc1)c1csc2ccccc12 | 59 mg/kg | No effect | > 400 mg/kg | 1 h | – | –
c1ccc2c(c1)Cc1cc(CCn3ccnc3)ccc1-2 | 17.8 mg/kg | – | > 200 mg/kg | 2 h | > 100 mg/kg | –
CCc1ccc2c(c1)Cc1cc(C(=O)Cn3ccnc3)ccc1-2.Cl | 240 mg/kg | No effect | > 400 mg/kg | 1 h | – | –
c1ccc2c(c1)Cc1cc(C3(CCn4ccnc4)OCCO3)ccc1-2 | – | No effect | > 400 mg/kg | 1 h | – | –
O=C(Cn1ccnc1)c1ccc2ccccc2c1 [NAFIMIDONE] | 56 mg/kg | inactive | > 400 mg/kg | 1 h | – | ST (Mus musculus [6]): 59.1 min; Control [9]: 102%; Control [10]: 116%
c1ccc2cc(CCn3ccnc3)ccc2c1 | 51 mg/kg | – | > 200 mg/kg | 1 h | > 200 mg/kg | –
Cc1ccc2c(c1)Cc1cc(C(=O)Cn3ccnc3)ccc1-2 | – | No effect | – | 2 h | – | ED50 (Mus musculus [11]): No effect
CC1(C)c2ccccc2-c2ccc(C(=O)Cn3ccnc3)cc21 | – | – | > 400 mg/kg | 1 h | > 400 mg/kg | –
c1ccc2c(c1)Cc1cc(C3(Cn4ccnc4)SCCS3)ccc1-2 | – | – | > 400 mg/kg | 2 h | > 400 mg/kg | –
CC1(C)COC(Cn2ccnc2)(c2ccc3c(c2)Cc2ccccc2-3)OC1 | – | – | – | 2 h | – | ED50 (Mus musculus [15]): No effect; ED50 (Mus musculus [16]): No effect
O=C(Cn1ccnc1)c1cccc2c1-c1ccccc1C2 | – | – | 400 mg/kg | 1 h | > 400 mg/kg | –
O=C(Cn1cnc(-c2ccccc2)c1)c1ccc2c(c1)Cc1ccccc1-2 | – | – | – | 2 h | – | ED50 (Mus musculus [12]): No effect; ED50 (Mus musculus [17]): No effect; ED50 (Mus musculus [18]): No effect
c1ccc2c(c1)Cc1cc(C3(Cn4ccnc4)OCCO3)ccc1-2 | – | – | – | 4 h | > 100 mg/kg | ED50 (Mus musculus [19]): No effect; ST (Mus musculus [6]): 88.7 min
